Apaf-1 inh: inhibitors of human Apaf-1 apoptosome | O14727 | reconstituted apoptosome caspase-3 activity, DEVD-Rh110 fluorescence | inhibition, % at 20 µM | 0.71% of 330,000 active; active = inhibition of at least 40% at 20 µM
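Material: reconstituted apoptosome with Apaf-1, cytochrome c, caspase-9, procaspase-3, dATP / Buffer or medium: pH 7.5 Hepes buffer with CHAPS, BSA, DTT / Also added: cytochrome c with DEVD-Rh110 / Schedule: compound with Apaf-1, dATP, procaspase-3 30 min, then 50 min reaction, room temperature / Technique: rhodamine 110 fluorescence at Ex 480/Em 540 nm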
SENP7 inh: inhibitors of human SENP7 protease. recombinant SENP7, Z-RLRGG-aminoluciferin luminescence, 40 min. Q9BQF6. 1.5% of 330,000 active. inhibition, % at 5 µM. AID 434973;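 active = inhibition above about 50% at the single test dose, limit read from the data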
UBC13 polyUb: inhibitors of human UBC13 polyubiquitin chain formation; inhibition, % at 20 µM; 0.47% of 330,000 active; P61088; AID 485273; TR-FRET; in the data active = inhibition above about 45%, passing the limit was not always enough
Target sequence (P61088 whole entry, looked up): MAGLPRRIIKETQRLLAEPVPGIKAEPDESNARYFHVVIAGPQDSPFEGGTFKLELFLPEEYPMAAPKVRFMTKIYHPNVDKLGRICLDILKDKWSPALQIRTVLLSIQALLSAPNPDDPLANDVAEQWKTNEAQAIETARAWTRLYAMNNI
SENP6 inh: SENP6 protease inhibition; Q9GZR1; Recombinant SENP6 catalytic domain, aminoluciferin luminescence; inhibition, % at 10 µM; 1.8% of 330,000 active; AID 2599;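 active = inhibition above about 50% at the single tested dose, limit read from the data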
SENP8 block-1: inhibitors of human SENP8 protease. Q96LD8. purified SENP8, Z-RLRGG-aminoluciferin cleavage, luminescence. inhibition, % at 10 µM. 1.2% of 330,000 active. AID 2540; in the data active = inhibition above about 50%
Target sequence (Q96LD8 whole entry, looked up): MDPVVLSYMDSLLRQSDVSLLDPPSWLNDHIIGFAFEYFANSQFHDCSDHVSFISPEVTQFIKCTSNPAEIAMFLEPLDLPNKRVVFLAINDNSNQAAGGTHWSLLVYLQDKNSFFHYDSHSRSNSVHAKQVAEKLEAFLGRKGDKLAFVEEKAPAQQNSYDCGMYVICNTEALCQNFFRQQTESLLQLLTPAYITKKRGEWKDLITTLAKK
SENP8 block-2: SENP8 (human) protease inhibition | Q96LD8 | recombinant SENP8, Nedd8 substrate fluorescence | inhibition, % at 20 µM | 0.64% of 360,000 active; in the data active = inhibition mostly above about 40%, no sharp cut-off; inactive = mostly below about 27%
SENP8 conf: human SENP8 inhibition, confirmed; shares compounds with SENP7 inh; Recombinant SENP8, Z-RLRGG-aminoluciferin luminescence, 60 min; inhibition, % at 12.5 µM; 40% of 6,200 active;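 active = mean inhibition across replicates above about 50%, limit read from the data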
SENP6 confirm: human SENP6 inhibition, confirmed; recombinant SENP6, Z-RLRGG-aminoluciferin luminescence; inhibition, % at 12.5 µM; 58% of 6,200 active; shares compounds with SENP7 inh
SENP7 confirm: human SENP7 inhibition, confirmed; 69% of 6,200 active; recombinant SENP7, Z-RLRGG-aminoluciferin luminescence, 40 min; inhibition, % at 12.5 µM; shares compounds with SENP7 inh
Casp3 select: inhibits human caspase-3 in SENP selectivity test; inhibition, % at 12.5 µM; 60% of 6,200 active; AID 488918; purified caspase-3, Z-DEVD-aminoluciferin luminescence, 60 min; shares compounds with SENP7 inh;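 active = mean inhibition above about 50%, limit read from the data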
Target sequence (P42574 28-227 limits assumed): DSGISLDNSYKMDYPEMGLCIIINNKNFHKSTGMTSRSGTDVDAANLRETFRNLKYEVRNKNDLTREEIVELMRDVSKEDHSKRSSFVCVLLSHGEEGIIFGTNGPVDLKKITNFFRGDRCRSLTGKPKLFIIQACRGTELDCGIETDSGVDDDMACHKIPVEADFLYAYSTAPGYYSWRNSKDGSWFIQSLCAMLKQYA
SENP luc ctr: counter-screen for SENP inhibitors: luminescence interference; 39% of 6,200 active; Pre-incubated SENP8/Z-RLRGG-aminoluciferin, luciferase luminescence interference; inhibition, % at 12.5 µM; AID 488919; shares compounds with SENP7 inh;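 active = mean inhibition above about 50% when retested at one dose, limit read from the data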
A number is an active result; . = inactive; ? = inconclusive; / = no result shown. A selection: hits, their analogues and other compounds. The true share with any hit is near 3.1%.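 The calls were made as follows, unless noted: active = mean inhibition above about 50% in the one-dose retest (limit read from the data); inactive = the rest.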

SMILES | Apaf-1 inh | SENP7 inh | UBC13 polyUb | SENP6 inh | SENP8 block-1 | SENP8 block-2 | SENP8 conf | SENP6 confirm | SENP7 confirm | Casp3 select | SENP luc ctr
CCn1c(=NC(=O)c2cccc(N3C(=O)CCC3=O)c2)sc2c(C)ccc(OC)c21 | . | . | . | . | . | . | / | / | / | / | /
O=C(Nc1ccccn1)c1ccc2c(c1)OCCO2 | . | 80 | . | . | 61 | . | . | 70 | 92 | 89 | 72
CCOC(=O)c1cccc(N/C=C/C(=O)c2ccc(OC)c(OC)c2)c1 | . | . | . | . | . | . | / | / | / | / | /
N#CCC(=O)Nc1nc(-c2ccc3c(c2)OCCO3)cs1 | . | 61 | . | 89 | 82 | . | 53 | 67 | 89 | 68 | .
COc1ccc(S(=O)(=O)N(C)C[C@@H]2Oc3cc(Br)ccc3S(=O)(=O)N([C@H](C)CO)C[C@@H]2C)cc1 | / | / | / | / | / | . | / | / | / | / | /
CCc1c(C)nc2cc(-c3ccccc3)[nH]n2c1=O | . | . | . | . | . | . | / | / | / | / | /
CC(=O)c1ccccc1OC(=O)c1ccc(-c2ccccc2)cc1 | . | . | . | . | . | . | / | / | / | / | /
O=C1c2ccccc2C(=O)N1S(=O)(=O)c1ccccc1 | . | . | . | . | . | . | / | / | / | / | /
Clc1ccc(C2=Nc3cc(Cl)ccc3OC2)cc1 | . | 81.3 | . | 81.3 | 75.8 | . | . | . | . | . | .
O=c1cc(-c2ccc(F)cc2)oc2ccccc12 | . | . | . | . | . | . | / | / | / | / | /
O=C(Nc1ccc2c(c1)OCO2)c1noc2c1CCCCC2 | . | 59.6 | . | 73.9 | . | . | 62.8 | 63.4 | 87.4 | 66.7 | 69.0
O=C(O)c1ccc(N/N=C/c2ccncc2)cc1 | . | 94 | . | 90 | 85 | . | 91 | 93 | 100 | 88 | 94
COC(=O)/C=C1\OCc2cc(OCc3ccccc3)ccc21 | / | / | / | / | / | . | / | / | / | / | /
COc1cccc(CNC(=O)c2ccc(COc3ccccc3)cc2)c1 | . | . | . | . | . | . | / | / | / | / | /
CC1(C2CC(=O)c3c(O)ccc(O)c3C2)OCCO1 (stereo not drawn) | / | / | / | / | / | . | / | / | / | / | /
Nc1ccc(-c2ncc(-c3ccccc3)o2)cc1 | . | 69 | . | 73 | 61 | . | 74 | 68 | 89 | . | 74
O=C(Nc1ccc(F)cc1)/C(Cl)=C/c1ccccc1 | . | 88 | . | . | 79 | . | . | 79 | 96 | 72 | .
COc1ccc(NC(=O)c2ccc3c(c2)OCO3)cc1 | . | 60 | . | 68 | 62 | . | 63 | 61 | 87 | 88 | 72
CC(=O)Nc1ccc(-c2csc(-c3cccnc3)n2)cc1 | . | 51.4 | . | . | . | . | . | . | 83.9 | 62.0 | .
O=C1C(=O)N(Cc2ccccc2)C(=O)N1CCN1C(=O)c2ccccc2C1=O | . | . | . | . | . | . | / | / | / | / | /
COc1ccc(C(C)=O)cc1CN1C(=O)C(C)ON=C1c1cccc(C(F)(F)F)c1 (stereo not drawn) | / | / | / | / | / | . | / | / | / | / | /
Cc1ccc(C(=O)N=c2sccn2C)cc1C | . | 83.0 | . | 81.6 | 67.3 | . | 70.2 | 69.8 | 93.6 | 86.5 | 80.8
COc1ccc(C(C)(O)c2nc(-c3ccccc3C)cs2)cc1 (stereo not drawn) | / | / | / | / | / | . | / | / | / | / | /
COc1ccc(O)c(C(=O)c2cnn(-c3ccccc3)c2)c1 | . | . | . | . | . | . | / | / | / | / | /
COc1ccc(-c2coc3c(C(=O)NCC4CC4)cccc23)c(C)c1 | / | / | / | / | / | . | / | / | / | / | /
SMILES | Apaf-1 inh | SENP7 inh | UBC13 polyUb | SENP6 inh | SENP8 block-1 | SENP8 block-2 | SENP8 conf | SENP6 confirm | SENP7 confirm | Casp3 select | SENP luc ctr
O=C(c1ccc2c3n(nc2c1)-c1ccc(Cl)cc1CO3)N1CCCCC1 | . | 84 | . | 87 | 86 | . | 84 | 94 | 100 | 94 | .
Oc1ccc(NC(=S)N=Nc2c(O)[nH]c3ccc(Br)cc23)cc1 | . | . | ? | . | . | . | / | / | / | / | /
CC1(C(=O)Nc2cccc(NS(C)(=O)=O)c2)CCN1Cc1ccccc1OC(F)F (stereo not drawn) | / | / | / | / | / | . | / | / | / | / | /
CCCNC(=O)C1(C)CCCN(C(=O)c2ccc3snnc3c2)C1 (stereo not drawn) | / | / | / | / | / | . | / | / | / | / | /
CC1=Nc2cccc3cccc(c23)N1C | . | . | . | . | . | 44 | / | / | / | / | /
CCc1ccc(OC(=O)/C=C/c2ccco2)cc1 | . | 81.2 | . | 89.1 | 69.5 | . | . | 76.6 | 93.9 | 50.3 | .
O=C(O)c1cccc(NC(=O)c2cccc(NC(=O)C3CCCO3)c2)c1 (stereo not drawn) | . | . | . | 63 | 55 | . | 74 | 72 | 90 | 69 | 54
O=C(O)c1cccc(COc2ccc3c(c2)CCC3)c1 | . | 99 | . | 97 | 97 | . | . | 101 | 104 | 99 | 100
O=C(Cc1ccccc1)c1ccc2c(c1)OCCO2 | . | 69 | . | 73 | 71 | . | 70 | 65 | 91 | 78 | 76
CC1=NN(c2ccccc2)C(=O)/C1=C\c1ccc(Oc2ccc([N+](=O)[O-])cc2[N+](=O)[O-])cc1 | 92 | 68 | . | . | . | 41 | . | . | . | . | .
CC1=CCC(COC(=O)Nc2ccccc2)CC1 (stereo not drawn) | . | 88.5 | . | 81.7 | 79.7 | . | 86.5 | 90.3 | 98.9 | 75.4 | 81.4
CCOC(=O)c1cn2nc(N3CCCCC3)ccc2n1 | . | 71 | . | 72 | 68 | . | 72 | 72 | 93 | 89 | 78
CCCC(=O)N1CCC1(C)C(=O)Nc1cc(OC)ccc1OC (stereo not drawn) | / | / | / | / | / | . | / | / | / | / | /
COc1ccc(OC)c(C(=O)c2coc3ccc(OC(C)=O)cc23)c1 | . | . | . | . | . | . | / | / | / | / | /
O=C(Nc1cccnc1)c1cc(-c2ccc(Br)cc2)on1 | . | 84 | . | . | . | . | . | . | . | . | .
CCOC(=O)N1CCN(S(=O)(=O)c2ccc(NC(C)=O)cc2)CC1 | . | . | . | . | . | . | / | / | / | / | /
Clc1nccnc1N/N=C/c1ccc(Br)cc1 | . | 97.9 | . | 95.7 | 94.1 | . | 97.2 | 97.7 | 102.3 | 96.8 | 96.1
Cc1cc(C)c(-c2c(N)cc(Br)cc2Br)c(N)c1 | / | / | / | / | / | . | / | / | / | / | /
CCCCN1C(=O)/C(=C/C=C2\Oc3ccccc3N2CC)SC1=S | / | / | / | / | / | . | / | / | / | / | /

Screening data: PubChem, Sanford-Burnham Center for Chemical Genomics
